Measurements: ChEMBL document CHEMBL4732060, “Cytotoxic triterpenoid-safirinium conjugates target the endoplasmic reticulum” (Eur J Med Chem, 2021)

Experiments:
HEK293 = experiment: Cytotoxicity against human HEK293 cells assessed as reduction in cell viability measured after 72 hrs by SRB assay; format: ADME, cell-based; conditions: HEK293, 72 h
A-375 = experiment: Cytotoxicity against human A-375 cells assessed as reduction in cell viability measured after 72 hrs by SRB assay; format: functional, cell-based; conditions: A-375, 72 h
HT-29 = experiment: Cytotoxicity against human HT-29 cells assessed as reduction in cell viability measured after 72 hrs by SRB assay; format: functional, cell-based; conditions: HT-29, 72 h
MCF7 = experiment: Cytotoxicity against human MCF7 cells assessed as reduction in cell viability measured after 72 hrs by SRB assay; format: functional, cell-based; conditions: MCF7, 72 h
A2780 = experiment: Cytotoxicity against human A2780 cells assessed as reduction in cell viability measured after 72 hrs by SRB assay; format: functional, cell-based; conditions: A2780, 72 h
FaDu = experiment: Cytotoxicity against human FaDu cells assessed as reduction in cell viability measured after 72 hrs by SRB assay; format: functional, cell-based
NIH3T3 = experiment: Cytotoxicity against mouse NIH3T3 cells assessed as reduction in cell viability measured after 72 hrs by SRB assay; format: cell-based; conditions: NIH3T3, 72 h
Summary of the method: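 Sulforhodamine B assay on human tumour lines A375 (epithelial melanoma), HT29 (colorectal adenocarcinoma), MCF-7 (breast adenocarcinoma), A2780 (ovarian carcinoma) and FaDu (squamous cell carcinoma). Non-malignant NIH 3T3 (mouse fibroblasts) and HEK293 (human embryonic kidney) cells were also tested. EC50 values are given as mean ± standard mean error.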

[1] = Drug uptake in Mitochondria of human A-375 cells at 5.4 uM measured after 12 hrs by Mito-tracker based fluorescence imaging analysis; format: ADME; conditions: a-375, 12 h
[2] = Drug uptake in endoplasmic reticulum of human A-375 cells at 5.4 uM measured after 12 hrs by ER-tracker based fluorescence imaging analysis; format: ADME, subcellular; conditions: a-375, 12 h
Summary of the method: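 Living A375 cells were incubated with compound for 12 h, co-stained with ER-Tracker, and imaged by fluorescence microscopy. Compound, tracker and merged channels were compared for localisation in the endoplasmic reticulum.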

| Drug uptake [1] | Drug uptake [2] | Structure (SMILES) | EC50 (HEK293) [µM] | EC50 (A-375) [µM] | EC50 (HT-29) [µM] | EC50 (MCF7) [µM] | EC50 (A2780) [µM] | EC50 (FaDu) [µM] | EC50 (NIH3T3) [µM] |
| --- | --- | --- | --- | --- | --- | --- | --- | --- | --- |
| – | – | C=C(C)[C@@H]1CC[C@]2(C(=O)NCCNC(=O)C3=Cc4ccccc4N4C[N+](CC)(CC)N=C34)CC[C@]3(C)C(=CC[C@@H]4[C@@]5(C)CC[C@H](OC(C)=O)C(C)(C)[C@@H]5CC[C@]43C)[C@H]12 | 13.6 | 18.6 | 26.8 | 17.6 | 18.3 | 12.3 | 17.4 |
| Not Active | Active | C=C(C)[C@@H]1CC[C@]2(C(=O)N3CCN(C(=O)C4=C(C)C=C(C)N5C[N+](CCCCCC)(CCCCCC)N=C45)CC3)CC[C@]3(C)[C@H](CC[C@@H]4[C@@]5(C)CC[C@H](OC(C)=O)C(C)(C)[C@@H]5CC[C@]43C)[C@@H]12.[Cl-] | 3 | 5.4 | 7.5 | 4.9 | 4.6 | 6 | 6.6 |
